Experimental data published in ChEMBL document CHEMBL1140300, “Synthesis and pharmacological characterization of exo-2-(2'-chloro-5-pyridinyl)-7-(endo and exo)-aminobicyclo[2.2.1]heptanes as novel epibatidine analogues” (J Med Chem, 2005).

What was measured:
[1] = biological target: Neuronal acetylcholine receptor; alpha4/beta2 (Rattus norvegicus, UniProt P09483+P12390); experiment: Displacement of [3H]epibatidine from alpha4beta2 nAChR in rat cerebral cortex; format: tissue-based
[2] = biological target: Neuronal acetylcholine receptor subunit alpha-7 (Homo sapiens, UniProt P36544); experiment: Displacement of [125]iodoMLA from alpha-7 nAChR
[3] = test system: Mus musculus; experiment: Activity in sc dosed mouse by hypothermia test; format: functional
In short: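 Rectal temperature in mice via thermistor probe inserted 24 mm, read just before and at several times after sc injection of saline or test compound. Change from pretreatment value per mouse. Ambient 21–24 °C. ED50 with 95% confidence limits by unweighted least-squares linear regression.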

[4] = test system: Mus musculus; experiment: Antinociceptive activity in sc dosed mouse by tail-flick method; format: functional
In short: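 Mouse tail-flick (D'Amour–Smith): tail exposed to heat lamp, latency to flick recorded. Control latency (2–4 s) taken per mouse before treatment, test latency after sc dosing. Response as %MPE = [(test – control)/(maximum latency – control) × 100]. ED50 with 95% confidence limits by unweighted least-squares linear regression.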

[5] = test system: Mus musculus; experiment: Antinociceptive activity in sc dosed mouse by hotplate method; format: functional
In short: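 Mouse hot-plate at 55.0 °C, animal in 10 cm glass cylinder. Two control latencies ≥10 min apart (normal 8–12 s). End point is jumping or paw licking. Tested 5 min after sc injection across a dose range. Response as %MPE = [(test – control)/(maximum latency – control) × 100]. ED50 with 95% confidence limits by unweighted least-squares linear regression.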

[6] = test system: Mus musculus; experiment: Effect on locomotor activity in sc dosed mouse; format: functional
In short: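 Spontaneous activity: mice placed in individual photocell cages (28 × 16.5 cm) 5 min after sc dosing of 0.9% saline or test compound. Beam interruptions (two banks of eight cells) counted over the next 10 min.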

Neuronal acetylcholine receptor; alpha4/beta2, sequence (P09483 whole entry): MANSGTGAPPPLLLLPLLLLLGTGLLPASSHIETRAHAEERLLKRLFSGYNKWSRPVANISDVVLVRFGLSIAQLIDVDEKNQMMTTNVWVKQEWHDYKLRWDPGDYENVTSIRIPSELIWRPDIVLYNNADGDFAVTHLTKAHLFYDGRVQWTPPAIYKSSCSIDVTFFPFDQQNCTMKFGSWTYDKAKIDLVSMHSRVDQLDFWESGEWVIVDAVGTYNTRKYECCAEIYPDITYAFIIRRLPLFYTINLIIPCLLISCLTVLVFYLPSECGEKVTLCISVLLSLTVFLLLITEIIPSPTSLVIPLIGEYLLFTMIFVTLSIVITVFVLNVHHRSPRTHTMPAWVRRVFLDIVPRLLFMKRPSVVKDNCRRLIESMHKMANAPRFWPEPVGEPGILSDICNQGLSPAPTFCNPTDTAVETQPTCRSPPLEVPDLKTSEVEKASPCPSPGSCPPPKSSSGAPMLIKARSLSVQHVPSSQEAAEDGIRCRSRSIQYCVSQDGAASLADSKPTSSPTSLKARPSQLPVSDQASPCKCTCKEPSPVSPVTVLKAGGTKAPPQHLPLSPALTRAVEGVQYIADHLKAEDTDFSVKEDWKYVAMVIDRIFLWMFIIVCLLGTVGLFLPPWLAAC
Neuronal acetylcholine receptor; alpha4/beta2, sequence (P12390 whole entry): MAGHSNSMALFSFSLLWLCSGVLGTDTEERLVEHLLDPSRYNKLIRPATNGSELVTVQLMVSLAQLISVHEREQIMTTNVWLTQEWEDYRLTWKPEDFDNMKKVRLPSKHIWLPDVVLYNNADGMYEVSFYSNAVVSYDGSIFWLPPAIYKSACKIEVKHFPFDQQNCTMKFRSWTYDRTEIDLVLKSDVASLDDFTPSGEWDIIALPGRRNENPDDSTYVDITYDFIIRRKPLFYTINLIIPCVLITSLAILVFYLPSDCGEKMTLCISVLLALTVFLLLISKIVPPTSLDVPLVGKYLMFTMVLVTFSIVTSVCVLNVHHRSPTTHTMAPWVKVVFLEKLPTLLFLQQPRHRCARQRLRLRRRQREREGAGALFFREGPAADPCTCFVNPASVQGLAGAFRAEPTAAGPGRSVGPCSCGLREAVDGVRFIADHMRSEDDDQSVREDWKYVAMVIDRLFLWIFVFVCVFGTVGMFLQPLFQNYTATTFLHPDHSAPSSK
Neuronal acetylcholine receptor subunit alpha-7, sequence (P36544 whole entry): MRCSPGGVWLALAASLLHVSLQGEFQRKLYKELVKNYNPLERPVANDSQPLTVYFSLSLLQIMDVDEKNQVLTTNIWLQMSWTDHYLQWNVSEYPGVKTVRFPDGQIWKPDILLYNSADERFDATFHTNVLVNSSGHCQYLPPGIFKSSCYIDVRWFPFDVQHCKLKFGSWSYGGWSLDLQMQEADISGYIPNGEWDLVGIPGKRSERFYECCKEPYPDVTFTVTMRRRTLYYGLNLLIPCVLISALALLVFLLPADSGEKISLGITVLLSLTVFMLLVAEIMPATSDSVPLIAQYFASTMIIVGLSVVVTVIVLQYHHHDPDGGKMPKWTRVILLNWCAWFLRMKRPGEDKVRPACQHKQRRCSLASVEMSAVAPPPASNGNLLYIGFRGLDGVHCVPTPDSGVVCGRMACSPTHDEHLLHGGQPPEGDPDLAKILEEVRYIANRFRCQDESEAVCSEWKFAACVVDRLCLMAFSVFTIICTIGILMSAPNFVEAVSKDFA

| Structure (SMILES) | Ki [1] | Ki [2] | ED50 [3] | ED50 [4] | ED50 [5] | ED50 [6] |
| --- | --- | --- | --- | --- | --- | --- |
| Clc1ccc([C@H]2CC3CCC2[C@@H]3NCc2ccccc2)cn1 (relative stereo) | > 1000 nM | > 200 nM | – | – | – | – |
| Cl.Cl.Cl.N[C@H]1C2CCC1[C@@H](c1ccc(Cl)nc1)C2 (relative stereo) | 8.2 nM | > 700 nM | 3.4 mg/kg | 4.5 mg/kg | 2.9 mg/kg | – |
| Clc1ccc([C@H]2CC3CCC2[C@H]3NCc2ccccc2)cn1 (relative stereo) | > 1000 nM | > 700 nM | – | – | – | – |
| Cl.N[C@@H]1C2CCC1[C@@H](c1ccc(Cl)nc1)C2 (relative stereo) | 10.9 nM | > 700 nM | 2.3 mg/kg | 4.5 mg/kg | 4.4 mg/kg | 1.1 mg/kg |
| Cl.Clc1ccc([C@H]2CC3CCC2N3)cn1 (some centres undefined) [EPIBATIDINE HYDROCHLORIDE] | – | 198 nM | 0.004 mg/kg | 0.006 mg/kg | 0.004 mg/kg | 0.001 mg/kg |
| CN1CCC[C@H]1c1cccnc1.Cl [NICOTINE HYDROCHLORIDE] | – | – | 1 mg/kg | 1.3 mg/kg | 0.65 mg/kg | 0.5 mg/kg |
